Results published in ChEMBL document CHEMBL6121049, “Discovery of Orally Available Prodrugs of Itaconate and Derivatives” (J Med Chem, 2025).
The source made the active and inactive calls. No cut-off for these calls is given here.

Experiments:
[1] = Metabolic stability in human plasma assessed as compound remaining at 10 uM measured after 1 hrs by LC-MS analysis; format: ADME, cell-free
Method in brief: (§1)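 Prodrugs (10 μM) spiked into mouse or human plasma, shaken at 37 °C; samples at 0 and 60 min quenched in cold acetonitrile with losartan internal standard, centrifuged, diluted, run by LC-HRMS; % remaining from analyte/IS peak-area ratio.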

[2] = Chemical stability in pH 4.5 assessed as compound remaining at 10 uM measured after 1 hrs by LC-MS/MS analysis; format: physicochemical; settings: buffer, pH 4.5, 1 h
Method in brief: (§2)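 Compounds incubated in buffers at pH 1.2, 4.5 or 7.4 at 37 °C for 1 h; prodrug disappearance followed by LC–MS/MS as % remaining.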

[3] = Chemical stability in pH 7.4 assessed as compound remaining at 10 uM measured after 1 hrs by LC-MS/MS analysis; format: physicochemical; settings: buffer, pH 7.4, 1 h; method in brief: as §2
[4] = Chemical stability in pH 1.2 assessed as compound remaining at 10 uM measured after 1 hrs by LC-MS/MS analysis; format: physicochemical; settings: buffer, pH 1.2, 1 h; method in brief: as §2
[5] = Permeability of the compound at pH 7.4 incubated for 4 hrs by PAMPA-GIT assay; format: ADME; settings: pH 7.4, 4 h
Method in brief: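 PAMPA-GIT sandwich: acceptor filter coated with GIT-0 lipid; donor holds 10 μM compound in pH 7.4 buffer with 0.2% DMSO, acceptor pH 7.4 sink buffer; 4 h at room temperature; both compartments sampled by LC-MS/MS; effective permeability Pe calculated with membrane retention correction.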

[6] = Metabolic stability in mouse plasma assessed as compound remaining at 10 uM measured after 1 hrs by LC-MS analysis; format: ADME, cell-free; method in brief: as §1
[7] = Metabolic stability in mouse skin homogenate assessed as compound remaining at 10 uM measured after 1 hrs by LC-MS analysis; format: ADME, tissue-based, Skin of body; settings: tissue homogenate
[8] = Metabolic stability in human skin homogenate assessed as compound remaining at 10 uM measured after 1 hrs by LC-MS analysis; format: ADME, tissue-based, Skin of body; settings: tissue homogenate
[9] = system: NHEK; assay: Immunomodulatory activity in NHEK cells assessed as inhibition of Poly(I:C)/IFN-gamma induced IL-1 beta expression at 100 uM by TaqMan RTPCR analysis; format: functional, cell-based; settings: Homo sapiens
Method in brief: (§3)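 Primary human keratinocytes seeded, held overnight at 37 °C, 5% CO2, then stimulated with Poly(I:C) 50 μg/mL plus IFNγ 5 ng/mL, with or without prodrug at 1, 10, 30 or 100 μM; gene induction measured at 8 h.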

[10] = Immunomodulatory activity in NHEK cells assessed as inhibition of IFN-gamma induced CXCL11 expression at 100 uM by TaqMan RTPCR analysis relative to control; format: functional; settings: Homo sapiens; method in brief: as §3
[11] = Cytotoxicity against NHEK cells assessed as cell viability at 100 uM measured after 8 hrs by CellTiter-Glo assay relative to control; format: toxicity, cell-based; settings: human
Method in brief: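 Primary normal human epidermal keratinocytes, expanded and seeded, exposed to 1, 10, 30 or 100 μM for 8 h; viability by CellTiter-Glo luminescence as % viable.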

[12] = Immunomodulatory activity in NHEK cells assessed as inhibition of IFN-gamma induced CXCL10 expression at 100 uM by TaqMan RTPCR analysis relative to control; format: functional; settings: Homo sapiens; method in brief: as §3
[13] = Prodrug conversion in C57BL6 mouse plasma assessed as itaconic acid Cmax at 100 mg/kg, po measured after 24 hrs by LC-MS/MS analysis; format: ADME, organism-based; settings: in vivo
Method in brief: (§4)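 C57BL6 mice, 25–30 g, 8.5 weeks old, given 100 mg/kg (IA or 4-MI equivalent) orally in 10% DMSO/80% PEG/10% HBS, freshly prepared; killed at 0.25–24 h, n = 3 per time point; acidified plasma and stabilized skin homogenates, methanol precipitation with internal standards, LC-MS/MS (orbitrap); PK parameters as mean ± SEM.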

[14] = Prodrug conversion in C57BL6 mouse skin assessed as itaconic acid Cmax at 100 mg/kg, po measured after 24 hrs by LC-MS/MS analysis; format: ADME, organism-based, Skin of body; settings: in vivo; method in brief: as §4
[15] = Prodrug conversion in C57BL6 mouse skin assessed as itaconic acid Tmax at 100 mg/kg, po measured after 24 hrs by LC-MS/MS analysis; format: ADME, organism-based, Skin of body; settings: in vivo; method in brief: as §4
[16] = Immunomodulatory activity in NHEK cells assessed as inhibition of IFN-gamma induced CXCL11 expression at 30 to 100 uM by TaqMan RTPCR analysis relative to control; format: functional, Homo sapiens; settings: dose 30-100 µM; method in brief: as §3
[17] = Immunomodulatory activity in NHEK cells assessed as inhibition of Poly(I:C)/IFN-gamma induced IL-1 beta expression at >= 10 uM by TaqMan RTPCR analysis relative to control; format: functional, Homo sapiens; set-up: scale not given: the % may be the effect or the level left; method in brief: as §3
[18] = Prodrug conversion in C57BL6 mouse skin assessed as itaconic acid AUC (0 to t) at 100 mg/kg, po measured after 24 hrs by LC-MS/MS analysis; format: ADME, organism-based, Skin of body; settings: in vivo
[19] = Prodrug conversion in C57BL6 mouse plasma assessed as itaconic acid AUC (0 to t) at 100 mg/kg, po measured after 24 hrs by LC-MS/MS analysis; format: ADME, organism-based; settings: in vivo
[20] = Prodrug conversion in C57BL6 mouse plasma assessed as itaconic acid Tmax at 100 mg/kg, po measured after 24 hrs by LC-MS/MS analysis; format: ADME, organism-based; settings: in vivo; method in brief: as §4
[21] = Prodrug conversion in C57BL6 mouse plasma assessed as itaconic acid half life at 100 mg/kg, po measured after 24 hrs by LC-MS/MS analysis; format: ADME, organism-based; settings: in vivo; method in brief: as §4
[22] = Prodrug conversion in C57BL6 mouse skin assessed as itaconic acid half life at 100 mg/kg, po measured after 24 hrs by LC-MS/MS analysis; format: ADME, organism-based, Skin of body; settings: in vivo; method in brief: as §4
[23] = Immunomodulatory activity in NHEK cells assessed as inhibition of IL-6 mRNA expression at 100 uM preincubated for 2 days and measured after 24 hrs by TaqMan RTPCR analysis; format: functional; settings: Homo sapiens, 48 h, time 2 day
[24] = system: NHEK; assay: Effect on TLR3 mRNA expression in NHEK cells at 500 uM preincubated for 2 days and measured after 24 hrs by TaqMan RTPCR analysis; format: functional, cell-based; settings: Homo sapiens, time 2.0 day
[25] = system: NHEK; assay: Effect on IL-6 expression in NHEK cells at 500 uM preincubated for 2 days and measured after 24 hrs by TaqMan RTPCR analysis; format: functional, cell-based; settings: Homo sapiens, time 2.0 day
[26] = Prodrug conversion in C57BL6 mouse plasma assessed as 4-methyl itaconate Cmax at 100 mg/kg, po measured after 24 hrs by LC-MS/MS analysis; format: ADME, organism-based; settings: in vivo; method in brief: as §4
[27] = Prodrug conversion in C57BL6 mouse skin assessed as 4-methyl itaconate Tmax at 100 mg/kg, po measured after 24 hrs by LC-MS/MS analysis; format: ADME, organism-based, Skin of body; settings: in vivo; method in brief: as §4
[28] = Toxicity in C57BL6 mouse assessed as body weight loss at 30 to 100 mg/kg, ip administrated daily and measured after 7 days; format: organism-based; settings: in vivo, 168 h, dose 30-100 mg/kg, time 7 day
[29] = Prodrug conversion in po dosed C57BL6 mouse skin assessed as 4-methyl itaconic concentration measured after 24 hrs; format: ADME, organism-based, Skin of body; settings: in vivo
[30] = Prodrug conversion in C57BL6 mouse skin assessed as 4-methyl itaconic half life at 100 mg/kg, po measured after 24 hrs by LC-MS/MS analysis; format: ADME, organism-based, Skin of body; settings: in vivo; method in brief: as §4
[31] = Prodrug conversion in C57BL6 mouse skin assessed as 4-methyl itaconic AUC (0 to t) at 100 mg/kg, po measured after 24 hrs by LC-MS/MS analysis; format: ADME, organism-based, Skin of body; settings: in vivo
[32] = Prodrug conversion in C57BL6 mouse skin assessed as 4-methyl itaconate Cmax at 100 mg/kg, po measured after 24 hrs by LC-MS/MS analysis; format: ADME, organism-based, Skin of body; settings: in vivo; method in brief: as §4
[33] = Toxicity in C57BL6 mouse assessed as hematological changes at 30 to 100 mg/kg, ip measured after 7 days; format: organism-based; settings: in vivo, 168 h, dose 30-100 mg/kg, time 7 day
[34] = Prodrug conversion in C57BL6 mouse plasma assessed as 4-methyl itaconate Tmax at 100 mg/kg, po measured after 24 hrs by LC-MS/MS analysis; format: ADME, organism-based; settings: in vivo; method in brief: as §4
[35] = Prodrug conversion in C57BL6 mouse plasma assessed as 4-methyl itaconic AUC (0 to t) at 100 mg/kg, po measured after 24 hrs by LC-MS/MS analysis; format: ADME, organism-based; settings: in vivo
[36] = Prodrug conversion in C57BL6 mouse plasma assessed as 4-methyl itaconic half life at 100 mg/kg, po measured after 24 hrs by LC-MS/MS analysis; format: ADME, organism-based; settings: in vivo; method in brief: as §4

| SMILES | Stability [1] [%] | Stability [2] [%] | Stability [3] [%] | Stability [4] [%] | permeability [5] | Stability [6] [%] | Stability [7] [%] | Stability [8] [%] | also measured |
| --- | --- | --- | --- | --- | --- | --- | --- | --- | --- |
| C=C(CC(=O)OC)C(=O)OCc1oc(=O)oc1C | 0 | 87 | 99 | 98 | 15.4 10^-6 cm/s | 0 | 16 | 76 | – |
| C=C(CC(=O)OCOC(=O)C(C)(C)C)C(=O)OC | 0 | 104 | 86 | 101 | 35.2 10^-6 cm/s | 0 | 0 | 9.4 | – |
| C=C(CC(=O)OC)C(=O)OCCCOCCCCCCCCCCCCCCCC | 32 | 108 | 75 | 103 | – | 44 | 67 | 94 | – |
| C=C(CC(=O)OCCCOCCCCCCCCCCCCCCCC)C(=O)O | 68 | 90 | 65 | 91 | 3.2 10^-6 cm/s | 92 | 100 | 87 | – |
| C=C(CC(=O)OCc1oc(=O)oc1C)C(=O)OCc1oc(=O)oc1C | 0 | 91 | 91 | 102 | 17 10^-6 cm/s | 0 | 0 | 30 | – |
| C=C(CC(=O)OCOC(=O)C(C)(C)C)C(=O)O | 83 | 74 | 22 | 100 | 0.08 10^-6 cm/s | 3 | 14 | 40 | – |
| C=C(CC(=O)OCOC(=O)OC(C)C)C(=O)OC | 0 | 94 | 63 | 98 | 29.3 10^-6 cm/s | 0 | 0 | 0 | Activity [9]: Active; inhibition at 100 µM [10]: < 50%; Activity [11]: > 80%; inhibition at 100 µM [12]: < 50% |
| C=C(CC(=O)OCOC(=O)OC(C)C)C(=O)O | 53 | 79 | 44 | 104 | – | 0 | 4.9 | 29 | – |
| C=C(CC(=O)OCc1oc(=O)oc1C)C(=O)O | 0 | 88 | 0 | 109 | – | 20 | 74 | 93 | – |
| C=C(CC(=O)OCOC(=O)C(C)(C)C)C(=O)OCOC(=O)C(C)(C)C | 0 | 92 | 104 | 106 | 35.8 10^-6 cm/s | 0 | 0 | 0 | – |
| C=C(CC(=O)OCOC(=O)OC(C)C)C(=O)OCOC(=O)OC(C)C | 0 | – | 47 | 104 | 35.9 10^-6 cm/s | 0 | 2.5 | 1.1 | Cmax [13]: 83.8 µM; Cmax [14]: 65.9 nmol/g; Activity [11]: > 80%; Tmax [15]: 60 min; inhibition (INH) [16]: >50%; Activity [17]: >50%; AUCt [18]: 173 nmol·h/g; AUCt [19]: 108 µM·h; Tmax [20]: 15 min; t1/2 [21]: 85.2 min; t1/2 [22]: 199 min; inhibition at 100 µM [23]: > 90% |
| C=C(CC(=O)OCCCOCCCCCCCCCCCCCCCC)C(=O)OC | 90 | 98 | 97 | 109 | – | 89 | 61 | 101 | – |
| C=C(CC(=O)OC)C(=O)O | – | – | – | – | – | – | – | – | Activity [24]: inactive; Activity [25]: inactive |
| C=C(CC(=O)OCc1oc(=O)oc1C)C(=O)OC | 0 | 97 | 69 | 100 | 16.3 10^-6 cm/s | 0 | 0 | 56 | – |
| C=C(CC(=O)OC)C(=O)OCOC(=O)C(C)(C)C | 0 | 109 | 94 | 99 | 33.2 10^-6 cm/s | 0 | 5.3 | 15 | – |
| C=C(CC(=O)OC)C(=O)OCOC(=O)OC(C)C | 0 | 103 | 102 | 108 | 35.3 10^-6 cm/s | 0 | 0 | 1.6 | Cmax [26]: 349 µM; Activity [11]: > 80%; inhibition (INH) [16]: >50%; Activity [17]: >50%; Tmax [27]: 60 min; Activity [28]: Non-toxic; Drug metabolism [29]: > 100 µM; t1/2 [30]: 58.2 min; AUCt [31]: 234 nmol·h/g; Cmax [32]: 192 nmol/g; Activity [33]: Non-toxic; Tmax [34]: 30 min; AUCt [35]: 415 µM·h; t1/2 [36]: 52.2 min; inhibition at 100 µM [23]: > 90% |
| C=C(CC(=O)O)C(=O)O | – | – | – | – | – | – | – | – | Activity [24]: inactive; Activity [25]: inactive |
